Source: PubChem BioAssay (several laboratories)
An excerpt weighted towards active compounds, which were near 1.6% of everything screened.
SKN-1 block = inhibitors of C. elegans SKN-1 | C. elegans VP596 Pgst-4::GFP/RFP ratio, acrylamide-induced, 24 h | inhibition, % at 21.8 µM | 360,000 compounds, 0.49% hits | AID 624304;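 active = interference check ratio from 0.5 to 1.5 plus GFP to RFP signal ratio inhibition reaching or exceeding a fixed threshold, cut at about 30% in these data, passing the limit was not always enough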
TbMetRS inhib = blocks T. brucei methionyl-tRNA synthetase activity; inhibition, % at 11.9 µM; AID 624268; purified T. brucei MetRS, ATP depletion, Kinase-Glo luminescence; 360,000 compounds, 0.4% hits;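 active = inhibition above a per-plate cutoff of the control wells' mean inhibition plus 3 SD, cut at about 5.5% in these data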;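 note: 0% = DMSO wells median and 100% = median of wells with control inhibitor compound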
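Test system: purified T. brucei MetRS enzyme. Also added: ATP, methionine and E. coli bulk tRNA substrates. Compound: 11.9 µM single point. Schedule: 15 min enzyme-compound preincubation, 2 h reaction, 10 min detection, 25 °C. Signal: luciferase luminescence of residual ATP, Kinase-Glo. Evaluation: percent inhibition versus plate control medians. Controls: DMSO wells, low control.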
MT1-MMP act inh = MT1-MMP (human) activation inhibition. P50281. HT1080 RFP-PRO-GFP cells, GFP/RFP ratio fluorescence, overnight; percent of plate control window, DMSO zero. GFP/RFP ratio change, % at 20 µM. 360,000 compounds, 0.061% hits. AID 651647;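 active = GFP/RFP ratio change of at least 30% with cell ATP level not reduced by more than half and red fluorescence within 50% of control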
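Assay system – RFP-PRO-GFP reporter HT1080 cells · Compound dosing – single dose of 20 µM compound, 1% DMSO final · Incubation – overnight compound exposure at 37 °C · Measure – GFP/RFP fluorescence ratio · Benchmarks – DMSO wells and RFP-L50D-GFP cells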
Rin1-Abl PPI inh = human Rin1-Abl interaction inhibition; P00519+Q13671; TR-FRET Rin1/Abl binding, biochemical; inhibition, % at 7.35 µM; 360,000 compounds, 0.4% hits; AID 588664; in the data active = inhibition above about 5%, passing the limit was not always enough
Target sequence (P00519 whole entry, looked up): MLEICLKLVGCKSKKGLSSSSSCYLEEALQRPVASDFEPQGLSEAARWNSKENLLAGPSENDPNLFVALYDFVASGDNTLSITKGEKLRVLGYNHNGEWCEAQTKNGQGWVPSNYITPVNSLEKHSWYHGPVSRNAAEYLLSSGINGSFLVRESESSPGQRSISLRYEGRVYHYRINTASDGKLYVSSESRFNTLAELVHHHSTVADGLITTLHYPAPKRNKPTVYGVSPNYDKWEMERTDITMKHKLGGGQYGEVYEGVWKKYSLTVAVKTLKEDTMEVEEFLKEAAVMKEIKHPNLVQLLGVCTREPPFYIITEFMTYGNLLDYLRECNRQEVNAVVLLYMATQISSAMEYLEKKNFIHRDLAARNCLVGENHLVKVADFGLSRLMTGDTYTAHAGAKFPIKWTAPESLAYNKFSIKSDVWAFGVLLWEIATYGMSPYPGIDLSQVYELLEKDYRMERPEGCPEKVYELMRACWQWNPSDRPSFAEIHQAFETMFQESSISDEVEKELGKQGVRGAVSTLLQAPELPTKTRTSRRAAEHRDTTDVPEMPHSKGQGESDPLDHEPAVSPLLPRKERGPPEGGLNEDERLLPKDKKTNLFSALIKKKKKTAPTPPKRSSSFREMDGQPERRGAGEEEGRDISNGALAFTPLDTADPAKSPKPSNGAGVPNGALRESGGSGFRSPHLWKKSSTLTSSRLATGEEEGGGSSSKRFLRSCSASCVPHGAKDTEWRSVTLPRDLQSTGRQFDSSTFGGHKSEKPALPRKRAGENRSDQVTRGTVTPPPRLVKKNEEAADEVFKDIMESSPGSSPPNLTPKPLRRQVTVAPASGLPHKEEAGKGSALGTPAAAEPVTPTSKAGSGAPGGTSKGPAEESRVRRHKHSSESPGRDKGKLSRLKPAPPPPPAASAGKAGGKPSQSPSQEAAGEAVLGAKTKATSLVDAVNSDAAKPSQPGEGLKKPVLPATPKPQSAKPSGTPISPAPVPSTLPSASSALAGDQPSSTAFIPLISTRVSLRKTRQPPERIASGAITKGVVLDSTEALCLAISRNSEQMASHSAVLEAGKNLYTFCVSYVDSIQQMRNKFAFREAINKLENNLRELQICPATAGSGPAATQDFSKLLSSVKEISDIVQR
Target sequence (Q13671 whole entry, looked up): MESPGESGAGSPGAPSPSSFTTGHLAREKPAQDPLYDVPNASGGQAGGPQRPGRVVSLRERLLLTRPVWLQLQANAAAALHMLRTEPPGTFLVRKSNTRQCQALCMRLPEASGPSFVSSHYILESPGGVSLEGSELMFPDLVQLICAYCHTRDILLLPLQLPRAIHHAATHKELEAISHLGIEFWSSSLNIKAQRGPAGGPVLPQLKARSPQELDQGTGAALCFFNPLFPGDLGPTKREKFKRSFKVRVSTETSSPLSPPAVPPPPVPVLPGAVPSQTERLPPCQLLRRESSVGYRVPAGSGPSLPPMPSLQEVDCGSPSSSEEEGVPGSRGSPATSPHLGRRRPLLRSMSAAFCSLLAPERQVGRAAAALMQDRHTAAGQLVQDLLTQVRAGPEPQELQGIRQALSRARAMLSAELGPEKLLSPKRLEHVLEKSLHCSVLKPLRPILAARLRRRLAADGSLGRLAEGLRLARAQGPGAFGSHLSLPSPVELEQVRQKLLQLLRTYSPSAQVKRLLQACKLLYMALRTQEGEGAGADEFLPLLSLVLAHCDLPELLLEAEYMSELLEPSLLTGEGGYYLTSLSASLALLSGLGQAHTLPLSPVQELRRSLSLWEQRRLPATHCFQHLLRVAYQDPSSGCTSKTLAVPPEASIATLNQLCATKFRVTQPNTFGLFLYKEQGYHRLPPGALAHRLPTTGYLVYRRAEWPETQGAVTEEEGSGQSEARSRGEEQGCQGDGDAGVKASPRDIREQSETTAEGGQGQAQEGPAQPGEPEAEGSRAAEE
Arrestin-AP2 inh = inhibitors of human beta-arrestin and AP2 interaction. FITC-arrestin peptide / GST-AP2 beads, flow cytometry; AP2 beta2 appendage carries R879A mutation. inhibition, % at 10 µM. 340,000 compounds, 0.31% hits;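 active = inhibition above a set limit, near 3 SD of compounds lacking own fluorescence, cut at about 54% in these data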;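 note: plate controls were DMSO wells for no effect and 5 µM unlabelled arrestin peptide for full effect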
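test system = AP2 appendage R879A on GSH beads | buffer or medium = PBS plus Tween 20 (0.05%) and BSA (0.1%) | incubation = 12 min plus 1 h, RT | detection = bead flow cytometry, FITC channel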
Starred values were filed as active, the others as inactive; · = no result shown.

SMILES	SKN-1 block	TbMetRS inhib	MT1-MMP act inh	Rin1-Abl PPI inh	Arrestin-AP2 inh
Cc1ccc(/C=C2/SC(=S)N(C3CCCCC3)C2=O)o1	11	0	5	2	62*
COc1ccc(C(=O)C(=O)N2CCN(C(=O)OCc3ccccc3)CC2)cc1	6	0	0	·	·
Cn1c(=O)n(C)c2cc(/C=C(/C#N)C(=O)NCc3ccco3)ccc21	97*	0	3	-4	-1
O=C(Nc1ccc(Br)cc1)c1cccc(S(=O)(=O)Nc2cnc3ccccc3c2)c1	4	65*	3	0	1
Cc1noc(C)c1C(=O)Nc1nc2ccccc2s1	16	0	2	0	-2
CCc1ccc(C(O)c2ncc(-c3ccccc3OC)[nH]2)cc1 (stereo not given)	22	0	3	-1	·
c1ccc(CNc2nc(NCc3ccccc3)c3ccccc3n2)cc1	32	6.5*	-6	1	6
COc1ccc(OC)c(S(=O)(=O)Nc2ccc3c(c2)OCCO3)c1	6	0	-1	-2	·
CN(C)S(=O)(=O)NC(c1ccccc1)c1ccccc1	36*	0	-4	5	7
Cc1ccc(C)c(SCC(=O)NC(=O)NC2CCCC2)c1	9	0	2	2	-3
Cn1nnc(C(O)CNCc2cccs2)n1 (stereo not given)	3	-1	4	0	4
COCCN1C(=O)C(=O)/C(=C(/O)c2ccc(S(=O)(=O)N3CCOCC3)cc2)C1c1cccc(OC)c1 (stereo not given)	-8	-1	0	2	43
O=C(Nc1nc(SCc2ccc(F)cc2)ns1)c1ccco1	54*	0	-3	-4	1
COc1cc2ccccc2cc1C(=O)Nc1nccs1	58*	-1	-5	-1	4
O=C(COC(=O)c1ccc(Cl)nc1)Nc1ccc(Cl)cc1	12	1	-2	-2	-7
C[C@@H]1CN([C@H](C)CO)C(=O)CCCn2nncc2CO[C@H]1CN(C)C(=O)c1ccc2ccn(C)c2c1	-1	0	3	0	·
COc1ccc(N(C(=O)c2snc(C(N)=O)c2N)C(C(=O)NC2CCCC2)c2ccc(F)cc2)c(OC)c1 (stereo not given)	-11	0	-8	5	19
O=C(NC1CC2CCCC(C1)N2C(=O)NCc1ccccc1)C1CC1 (stereo not given)	-2	-1	-4	2	20
CCCOc1ccc(C(=O)Nc2ccc(Cl)cn2)cc1	41*	-1	1	5	-10
Clc1ccc(CSc2ncn(-c3ccccc3)n2)cc1	77*	0	-4	2	0
CCOC(=O)C1(C)CCCN(C(=O)c2cc(OC)c(OC)c(OC)c2)C1 (stereo not given)	-2	0	1	-8	·
CC(O)CC(=O)O (stereo not given)	41*	-1	2	-3	-5
C=C1[C@@H](O)[C@H](Cc2ccccc2)N(Cc2ccccc2Br)S1(=O)=O	-3	0	-4	5	17
COc1ccccc1NC(=O)/C(=C\c1cccnc1)NC(=O)c1ccc(C)cc1	6	1	-1	0	-4
CCOc1ccc(N=Nc2c(=O)[nH]n3c(C)cc(C)nc23)cc1	45*	-2	18	-14	36
SMILES	SKN-1 block	TbMetRS inhib	MT1-MMP act inh	Rin1-Abl PPI inh	Arrestin-AP2 inh
O=c1ccc2cc3c([nH]c4ccc(Br)cc43)oc-2c1O	28	3	-55	37*	72*
N#Cc1cncc(C#Cc2ccccc2)c1	61*	0	-4	-1	3
Cc1cc2cc(CNC(=S)Nc3ccc(OC(F)(F)F)cc3)ccc2n1C	57*	-1	50	6	27
COc1ccc(OCC(=O)Sc2ccc(C)cc2)cc1	43*	-1	1	-1	2
COc1ccc(-n2nc3ccc(N)cc3n2)cc1	16	1	0	-3	·
Cc1ccc(/C=C2\SC(=S)N(CC3CCCO3)C2=O)o1 (stereo not given)	20	0	15	-3	2
CC(C)(C)c1cc(=O)n(-c2ccccc2)[nH]1	-2	3	0	13*	9
Cn1c2nc(=O)n(-c3ccccc3)c(=O)c-2nc2c1CCCC2	27	0	-48	9.1*	·
COc1ccc(S(=O)(=O)N2CCOCC2)cc1NC(=O)C1CC(=O)N(c2ccc3c(c2)OCCO3)C1 (stereo not given)	-1	0	4	-2	·
O=C1C=C(OCCF)CC(c2ccccc2C(F)(F)F)O1 (stereo not given)	8	0	7	·	·
CCN1CCN(C(=O)c2ccc3nc(-c4ccccc4)c(-c4ccccc4)nc3c2)CC1	-4	0	-2	3	-4
O=C(C1=C[C@H](c2csc3ccccc23)C[C@H](OCCCCO)O1)N1CCN(Cc2ccc3c(c2)OCO3)CC1	3	0	-3	0	1
O=C1N/C(=C\c2ccc(O)cc2)C(=O)c2ccccc21	12	7.8*	0	7	-9
COc1ccc(C(C)=O)cc1Cn1c(C)c(C(=O)NC2CC2)sc1=O	-4	0	5	-1	·
Cn1nc(C(=O)N2CCN(S(=O)(=O)c3ccccc3)CC2)c2ccccc2c1=O	38*	0	-5	-1	-3
c1ccc(CCNc2nnnn2-c2ccccc2)cc1	37*	-1	1	-5	4
C[C@H](O)[C@@H]1C(=O)N2CCc3ccc(-c4ccccc4)cc3[C@@H]2C[C@@H]1N(C)C(=S)Nc1ccc(F)cc1	4	-2	5	0	·
COC(=O)c1c(NC(=S)NN2CCN(C)CC2)sc2c1CCC(C)C2 (stereo not given)	35*	-1	-9	4	27
O=C(CC1C(=O)Nc2ccccc2N1CC(=O)N1CCCC1)Nc1ccc(Br)cc1 (stereo not given)	-9	19*	3	0	1
c1ccc(CNc2ncnc3c2oc2ccccc23)nc1	13	-1	-3	-2	1
CC(C)(C)c1nnc(NC(=O)CCC2CCCCC2)s1	7	1	-2	-1	·
CC1(C(=O)NC2CCCC2)CCC(=O)N1CCCn1ccnc1 (stereo not given)	7	-1	2	0	·
C[C@H](O)C#Cc1ccc2c(c1)O[C@@H](CN(C)Cc1ccc(-c3ccccc3)cc1)[C@H](C)CN([C@@H](C)CO)S2(=O)=O	-7	-1	-11	1	·
N#CC(c1ccc(Cl)cc1)c1ccc2c(C(F)(F)F)cc(C(F)(F)F)nc2n1 (stereo not given)	37*	0	-17	0	-9
